In ChEMBL document CHEMBL5724801, “EUbOPEN Chemogenomics Library - Multiplex” (2024):
Values joined by “and” are separate entries in the source; they are usually repeats but may differ in a detail not shown here. Equal values may be shown once.

Tested on: HEK-293T
Test: Multiplex assay against HEK293T
Assay type: toxicity, cell-based
Conditions: human
Procedure, shortened: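 Hoechst33342, BioTracker Green Microtubule Cytoskeleton Dye, MitoTracker Red and Annexin V Alexa Fluor 680 were added to live cells at seeding, and imaging on a CQ1 microscope at 37°C and 5% CO2 followed compound addition. Gating by CellPathfinder machine learning separated cells into Hoechst high-intensity objects or normal cells, then normal cells into healthy, pyknosed or fragmented nuclei, then pyknosed cells into mitotic or apoptotic. Per cents of healthy-nucleus cells are reported for the tubulin, mitochondrial-mass and membrane-permeability phenotypes.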

[1] = 12 h, 1 µM, compound concentration 1 uM
[2] = 12 h, 10 µM, compound concentration 10 uM
[3] = 24 h, 1 µM, compound concentration 1 uM
[4] = 24 h, 10 µM, compound concentration 10 uM
[5] = 48 h, 1 µM, compound concentration 1 uM
[6] = 48 h, 10 µM, compound concentration 10 uM

SMILES: Oc1c(CN2CCN(c3ccccn3)CC2)cc(Cl)c2cccnc12
- Population Apoptotic (%) [1]: 30% and 45%
- Population Fragmented Nuclei (%) [1]: 6% and 5%
- Population Healthy Nuclei (%) [1]: 83% and 80%
- Population Hoechst High Intensity Objects (%) [1]: 7%
- Population Membrane Permeable-Phenotype (%) [1]: 0%
- Population Mitochondria Different-Phenotype (%) [1]: 44% and 59%
- Population Mitotic Cells (%) [1]: 70% and 54%
- Population Normal (%) [1]: 92%
- Population Pyknosed Nuclei (%) [1]: 10% and 13%
- Population Tubulin-Different-Phenotype (%) [1]: 34% and 20%
- Total Cell Count [1]: 424 and 354
- Population Apoptotic (%) [2]: 71% and 73%
- Population Fragmented Nuclei (%) [2]: 16% and 18%
- Population Healthy Nuclei (%) [2]: 64% and 69%
- Population Hoechst High Intensity Objects (%) [2]: 11% and 6%
- Population Membrane Permeable-Phenotype (%) [2]: 0%
- Population Mitochondria Different-Phenotype (%) [2]: 64% and 70%
- Population Mitotic Cells (%) [2]: 28% and 26%
- Population Normal (%) [2]: 88% and 93%
- Population Pyknosed Nuclei (%) [2]: 18% and 12%
- Population Tubulin-Different-Phenotype (%) [2]: 20% and 32%
- Total Cell Count [2]: 197 and 327
- Population Apoptotic (%) [3]: 34% and 33%
- Population Fragmented Nuclei (%) [3]: 6% and 7%
- Population Healthy Nuclei (%) [3]: 84%
- Population Hoechst High Intensity Objects (%) [3]: 3%
- Population Membrane Permeable-Phenotype (%) [3]: 0%
- Population Mitochondria Different-Phenotype (%) [3]: 22% and 40%
- Population Mitotic Cells (%) [3]: 65% and 66%
- Population Normal (%) [3]: 96%
- Population Pyknosed Nuclei (%) [3]: 9% and 8%
- Population Tubulin-Different-Phenotype (%) [3]: 23% and 13%
- Total Cell Count [3]: 529 and 427
- Population Apoptotic (%) [4]: 93% and 81%
- Population Fragmented Nuclei (%) [4]: 18% and 21%
- Population Healthy Nuclei (%) [4]: 65% and 63%
- Population Hoechst High Intensity Objects (%) [4]: 13% and 7%
- Population Membrane Permeable-Phenotype (%) [4]: 1%
- Population Mitochondria Different-Phenotype (%) [4]: 65% and 78%
- Population Mitotic Cells (%) [4]: 6% and 18%
- Population Normal (%) [4]: 86% and 92%
- Population Pyknosed Nuclei (%) [4]: 15%
- Population Tubulin-Different-Phenotype (%) [4]: 19% and 34%
- Total Cell Count [4]: 227 and 354
- Population Apoptotic (%) [5]: 29% and 31%
- Population Fragmented Nuclei (%) [5]: 12% and 10%
- Population Healthy Nuclei (%) [5]: 80% and 83%
- Population Hoechst High Intensity Objects (%) [5]: 3%
- Population Membrane Permeable-Phenotype (%) [5]: 0%
- Population Mitochondria Different-Phenotype (%) [5]: 22% and 17%
- Population Mitotic Cells (%) [5]: 70% and 68%
- Population Normal (%) [5]: 96%
- Population Pyknosed Nuclei (%) [5]: 6% and 5%
- Population Tubulin-Different-Phenotype (%) [5]: 16% and 10%
- Total Cell Count [5]: 689 and 518
- Population Apoptotic (%) [6]: 83% and 94%
- Population Fragmented Nuclei (%) [6]: 23% and 28%
- Population Healthy Nuclei (%) [6]: 44% and 49%
- Population Hoechst High Intensity Objects (%) [6]: 25% and 14%
- Population Membrane Permeable-Phenotype (%) [6]: 0%
- Population Mitochondria Different-Phenotype (%) [6]: 60% and 81%
- Population Normal (%) [6]: 74% and 85%
- Population Pyknosed Nuclei (%) [6]: 31% and 22%
- Population Tubulin-Different-Phenotype (%) [6]: 30% and 42%
- Total Cell Count [6]: 204 and 295

SMILES: CC(C)(C)c1cc(C(C)(C)C)c(NC(=O)c2c[nH]c3ccccc3c2=O)cc1O [IVACAFTOR]
- Population Apoptotic (%) [1]: 10.06% and 8.26%
- Population Fragmented Nuclei (%) [1]: 0% and 2.11%
- Population Healthy Nuclei (%) [1]: 51.67% and 21.13%
- Population Hoechst High Intensity Objects (%) [1]: 0.3% and 0%
- Population Membrane Permeable-Phenotype (%) [1]: 0.59% and 0%
- Population Mitochondria Different-Phenotype (%) [1]: 31.76% and 13.33%
- Population Mitotic Cells (%) [1]: 89.94% and 91.74%
- Population Normal (%) [1]: 99.7% and 100%
- Population Pyknosed Nuclei (%) [1]: 48.33% and 76.76%
- Total Cell Count [1]: 330 and 142
- Population Apoptotic (%) [2]: 31.3% and 21.05%
- Population Fragmented Nuclei (%) [2]: 2.9% and 1.94%
- Population Hoechst High Intensity Objects (%) [2]: 0.72% and 0%
- Population Membrane Permeable-Phenotype (%) [2]: 0%
- Population Mitochondria Different-Phenotype (%) [2]: 27.01% and 57.89%
- Population Mitotic Cells (%) [2]: 68.7% and 78.95%
- Population Normal (%) [2]: 99.28% and 100%
- Population Pyknosed Nuclei (%) [2]: 47.46% and 85.81%
- Total Cell Count [2]: 278 and 155
- Population Apoptotic (%) [3]: 15.6% and 17.89%
- Population Fragmented Nuclei (%) [3]: 0.58% and 1.37%
- Population Healthy Nuclei (%) [3]: 78.42% and 33.56%
- Population Hoechst High Intensity Objects (%) [3]: 0%
- Population Membrane Permeable-Phenotype (%) [3]: 0.49% and 2.04%
- Population Mitochondria Different-Phenotype (%) [3]: 13.02% and 8.16%
- Population Mitotic Cells (%) [3]: 84.4% and 82.11%
- Population Normal (%) [3]: 100%
- Population Tubulin-Different-Phenotype (%) [3]: 7.13% and 10.2%
- Population Apoptotic (%) [4]: 52.29% and 35.25%
- Population Fragmented Nuclei (%) [4]: 2.77% and 2.63%
- Population Hoechst High Intensity Objects (%) [4]: 0.82% and 0%
- Population Membrane Permeable-Phenotype (%) [4]: 0% and 3.85%
- Population Mitotic Cells (%) [4]: 47.71% and 64.75%
- Population Normal (%) [4]: 99.18% and 100%
- Population Pyknosed Nuclei (%) [4]: 30.19% and 80.26%
- Population Tubulin-Different-Phenotype (%) [4]: 10.74% and 7.69%
- Total Cell Count [4]: 364 and 152
- Population Apoptotic (%) [5]: 8.49% and 16.88%
- Population Fragmented Nuclei (%) [5]: 2.06% and 0.56%
- Population Healthy Nuclei (%) [5]: 89.56% and 55.93%
- Population Hoechst High Intensity Objects (%) [5]: 0.24% and 0.56%
- Population Membrane Permeable-Phenotype (%) [5]: 3.45% and 1.01%
- Population Mitotic Cells (%) [5]: 91.51% and 83.12%
- Population Normal (%) [5]: 99.76% and 99.44%
- Population Apoptotic (%) [6]: 17.35% and 40.23%
- Population Fragmented Nuclei (%) [6]: 2.23% and 4%
- Population Healthy Nuclei (%) [6]: 84.89% and 46.29%
- Population Hoechst High Intensity Objects (%) [6]: 0.13% and 1.69%
- Population Membrane Permeable-Phenotype (%) [6]: 2.48% and 1.23%
- Population Mitochondria Different-Phenotype (%) [6]: 34.21% and 56.79%
- Population Mitotic Cells (%) [6]: 82.65% and 59.77%
- Population Normal (%) [6]: 99.87% and 98.31%
